NTR1 agonist = agonists of human NTR1, primary screen, imaging, U2OS cells, beta-arrestin-GFP, high content; activation, % at 20 µM; Neurotensin receptor type 1 (Homo sapiens), P30989; hit rate 0.17% among 330,000; NTR1-U2OS beta-arrestin-GFP spot imaging, agonist mode;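 active = activation at or above 40% of the spot to cytoplasm intensity ratio, with at least 20 cells analyzed; inconclusive = wells under 20 cells, flagged as cytotoxic or low count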
Target sequence (P30989 whole entry, looked up): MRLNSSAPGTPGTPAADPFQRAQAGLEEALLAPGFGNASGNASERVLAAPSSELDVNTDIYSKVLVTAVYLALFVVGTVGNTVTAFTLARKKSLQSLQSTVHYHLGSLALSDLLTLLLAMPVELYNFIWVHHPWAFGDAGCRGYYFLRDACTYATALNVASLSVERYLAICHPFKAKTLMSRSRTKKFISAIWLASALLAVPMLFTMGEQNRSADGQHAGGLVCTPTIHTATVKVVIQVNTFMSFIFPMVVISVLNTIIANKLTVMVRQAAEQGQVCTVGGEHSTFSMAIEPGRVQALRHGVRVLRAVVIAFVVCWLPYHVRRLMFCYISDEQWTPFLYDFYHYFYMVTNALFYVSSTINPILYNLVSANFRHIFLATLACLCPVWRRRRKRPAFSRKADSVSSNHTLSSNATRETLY
CaV13 ICDI inh = Primary screen for inhibitors of IQ motif and Ca2+-dependent inactivation inhibitor domain binding in CACNA1D, Förster resonance energy transfer in living cells, …; inhibition, % at 12.3 µM; hit rate 0.098% among 340,000; HEK cells, CFP/YFP FRET ICDI-IQ, plate reader, 10 min; percent FRET-ratio fall versus neutral wells;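 active = mean replicate inhibition of at least 30% and at least 1% of replicates passing that level; inconclusive = only one of the two criteria is met; inactive = neither criterion is met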
Vif inh = HIV Vif self-association inhibitors, primary screen, imaging, HEK293T, single point; hit rate 0.35% among 340,000; HEK293T cells, Vif self-association by quenched fluorescence, 24 h; inhibition, % at 7.49 µM; in the data active = inhibition above about 50%, passing the limit was not always enough; inconclusive = no clear call, values can overlap the other calls; inactive = below about 31%
SR-BI uptake up = activators of SR-BI mediated DiI-HDL uptake, primary screen, ldlA[mSR-BI] CHO cells, DiI fluorescence; 3 h; 100 = double the neutral-control signal; activation, % at 12.5 µM; hit rate 0.096% among 320,000;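 active = mean replicate activation of at least 60% and every replicate at or above 60%; inconclusive = mean or all-replicate condition met, but not both; inactive = mean below 60% and not all replicates reaching 60%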
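System: LDL receptor-deficient CHO ldlA cells overexpressing murine SR-BI | Timing: 3 h uptake period with compound, 37 °C | Medium: HEPES-buffered (25 mM, pH 7.4) F12 plus 0.5% BSA | Dosing: Single-point compound dose | Signal: Bottom-read fluorescence, 550/595 nm | Read-out: Retained DiI signal reflecting DiI-HDL uptake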
V-ATPase pHluor = regulators of yeast V-ATPase proton pumping, primary screen, pHLuorin cytosolic pH fluorescence. response, % at 10 µM. hit rate 0.37% among 350,000. S. cerevisiae; in the data active = response mostly above about 7.3%, no sharp cut-off; inactive = mostly below about 5.4%; note: actives read high
SR-BI DiI inh = inhibitors of SR-BI mediated HDL lipid uptake, primary screen, ldlA[mSR-BI] cells, fluorescence, single point; hit rate 0.96% among 320,000; inhibition, % at 12.5 µM; ldlA[mSR-BI] CHO cells, DiI-HDL uptake fluorescence, 3 h; Scavenger receptor class B member 1 (Mus musculus), Q61009;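 active = mean replicate inhibition of at least 70% and a set share of replicates each scoring 70 or more; inconclusive = meets just one of the two criteria; inactive = fails both criteria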
VATPase regulator = yeast V-ATPase proton pumping modulators, confirmation, S. cerevisiae, pH-sensitive GFP, second cherry-pick | shares compounds with V-ATPase pHluor | S. cerevisiae pHLuorin cytosolic pH, V-ATPase proton transport | response, % at 10 µM | hit rate 2% among 980 | AID 602197, 2012; in the data active = response above about 24%
Of the large screens only hits and unclear results are named; the others gave an inactive call (follow-up assays come after a bar, where shown). Compounds with a hit are over-represented: about 1.7% of the library has one in this group of screens.

O=S1(=O)C=C(Sc2nc3ccccc3s2)c2ccccc21	none (no result: CaV13 ICDI inh, Vif inh, SR-BI uptake up, V-ATPase pHluor, SR-BI DiI inh)
CS(=O)(=O)N1Cc2ccccc2CC1C(=O)OCC(=O)NCCc1ccc(S(N)(=O)=O)cc1 (stereo not given)	V-ATPase pHluor 12 | VATPase regulator inactive
O=[N+]([O-])c1ccc2c(c1)C(O)n1nc(-c3ccc(Cl)cc3Cl)nc1S2 (stereo not given)	V-ATPase pHluor 7.3 (no result: CaV13 ICDI inh) | VATPase regulator inactive
Cc1cc(=O)oc2cc(OCC(=O)Nc3nccs3)ccc12	none
COc1ccc(CN(CC(=O)NCC2CCCO2)C(=O)CCC(=O)Nc2nccs2)cc1 (stereo not given)	none
CS(=O)(=O)N1CCCC(C(=O)Nc2ccccc2)C1 (stereo not given)	V-ATPase pHluor 12 | VATPase regulator inactive
CCCOC(=O)c1ccc(-c2ccc(C=O)o2)cc1	V-ATPase pHluor 8.2 | VATPase regulator inactive
Cc1ccc(-n2c3c(cc(C(=O)NCCCN4CCOCC4)c2=O)C(=O)CC(C)(C)C3)cc1	V-ATPase pHluor 11 | VATPase regulator inactive
CCC(CC)c1nnc(NC(=O)Oc2ccccc2)s1	V-ATPase pHluor 17 (no result: Vif inh) | VATPase regulator inactive
COc1cc(OC)cc(-c2c(-c3cccs3)c3cc(-c4ccc(CN5CCOCC5)cc4)ccc3n2C)c1	V-ATPase pHluor 7.8 | VATPase regulator inactive
CN(C)CCCN(C(=O)c1ccc2c(c1)CCCC2)c1nc2ccc(F)cc2s1	V-ATPase pHluor 19 | VATPase regulator inactive
C=CCOc1ccc(CNn2c(C)n[nH]c2=S)cc1OC	V-ATPase pHluor 10.0 (no result: CaV13 ICDI inh) | VATPase regulator inactive
Cc1cccc(S(=O)(=O)N(C)C[C@H]2OCc3cn(nn3)CCCC(=O)N([C@H](C)CO)C[C@@H]2C)c1	V-ATPase pHluor 4.9 (no result: NTR1 agonist, Vif inh, SR-BI uptake up, SR-BI DiI inh) | VATPase regulator inactive
CCC1(CC)NC(=O)N(CC(=O)OC(C)C(=O)Nc2cc([N+](=O)[O-])ccc2OC)C1=O (stereo not given)	V-ATPase pHluor 11, SR-BI DiI inh 74 (no result: Vif inh) | VATPase regulator inactive
COC(=O)N/N=C/c1cc(Br)ccc1O	none
NC(=O)C1CCN(C(=O)COCc2cc(-c3ccc4c(c3)OCO4)on2)CC1	none
COc1cc(NC(=O)Cn2cnc3c(NCc4ccccc4)ncnc32)cc(OC)c1OC	V-ATPase pHluor 11 | VATPase regulator inactive
Cc1ccc(-c2nc(N)n(S(=O)(=O)c3ccc(C)cc3)n2)cc1	V-ATPase pHluor 8.7 | VATPase regulator inactive
CS(=O)(=O)N1Cc2ccccc2CC1C(=O)OCC(=O)NCc1ccccc1 (stereo not given)	none
CC(C)(C)C(=O)CSc1ncnc2c1cnn2Cc1ccccc1	none
Cc1cc(C(=O)Cn2nc(C(=O)O)c3ccccc3c2=O)c(C)n1-c1ccc(F)cc1	none
O=C(CN(CC1CCCO1)C(=O)CNS(=O)(=O)c1ccc(Cl)cc1)NCCc1ccccc1 (stereo not given)	V-ATPase pHluor 23 (no result: Vif inh) | VATPase regulator inactive
COc1ccc(C)cc1-n1nnnc1SCC(=O)NC1CCS(=O)(=O)C1 (stereo not given)	none
Fc1cccc(NC(=S)NCc2ccc(Cl)cc2)c1	none
COc1cccc(N2CCN(C(=O)c3ccc(OC)c(S(=O)(=O)NC4CC4)c3)CC2)c1	none (no result: NTR1 agonist, SR-BI uptake up, V-ATPase pHluor, SR-BI DiI inh)
O=c1c2c(-c3ccccc3)csc2ncn1/N=C/c1cccc([N+](=O)[O-])c1O	V-ATPase pHluor 82 | VATPase regulator inactive
CCCCn1c(N)c(N(CC(C)C)C(=O)CC2OC(=O)c3ccccc32)c(=O)[nH]c1=O (stereo not given)	V-ATPase pHluor 11 | VATPase regulator inactive
CCOC(=O)c1ccc(NC(=S)NC(=O)COc2ccccc2)cc1	V-ATPase pHluor 65 | VATPase regulator inactive
Nc1[nH]c(C(=O)c2ccccc2)c(-c2ccccc2)c1C(=O)NCCc1c[nH]c2ccccc12	none (no result: NTR1 agonist, Vif inh, SR-BI uptake up, V-ATPase pHluor, SR-BI DiI inh)
COC(=O)C1=C(C)N(Cc2ccccc2C(F)(F)F)C(=NCc2ccc(OC)cc2)NC1c1ccc(F)cc1 (stereo not given)	none (no result: NTR1 agonist, Vif inh, SR-BI uptake up, V-ATPase pHluor, SR-BI DiI inh)
Cc1ccc(C)c(Nc2cc(C(=O)NCc3cccnc3)c3ccccc3n2)c1	none
COc1ccccc1N1CCN(C2CCCN(S(=O)(=O)c3ccc(C)cc3)C2)CC1 (stereo not given)	V-ATPase pHluor 10 | VATPase regulator inactive
Cc1cc(C)c(OCCOCCN2CCNCC2)c(C)c1	V-ATPase pHluor 16 | VATPase regulator inactive
COc1cccc(N2C(=O)/C(=C\c3cccs3)NC2=S)c1	V-ATPase pHluor 21 (no result: SR-BI uptake up, SR-BI DiI inh) | VATPase regulator inactive
Nc1c(C(=O)N/N=C/c2ccccc2)cnn1-c1ccccc1	none
Cc1cccc(-n2nc([N+](=O)[O-])c(=NC3CCN(Cc4ccccc4)CC3)n2O)c1	V-ATPase pHluor 13 (no result: SR-BI uptake up, SR-BI DiI inh) | VATPase regulator inactive
Cc1cc(C)cc(OCCCn2ccnc2)c1	V-ATPase pHluor 9.0 | VATPase regulator inactive
O=S1(=O)N[C@@H](Cc2ccccc2)COc2cc(N3CCC[C@@H]3CO)ccc21	none (no result: NTR1 agonist, Vif inh, SR-BI uptake up, V-ATPase pHluor, SR-BI DiI inh)
CCOC(=O)c1c(C)[nH]c(C)c1C(=O)COC(=O)[C@@H](NC(=O)c1ccccc1OCC)C(C)C	none
CCOC(=O)C1=C(C(=O)OCC)C2N(Cc3ccc(C#N)cc3)c3ccccc3[C@@]23C[C@@H](C(=O)OC)N(S(=O)(=O)c2c(C)noc2C)C3=N1 (stereo not given in full)	none (no result: NTR1 agonist, Vif inh, SR-BI uptake up, V-ATPase pHluor, SR-BI DiI inh)
O=C(NNc1cc(Br)c(O)c(Br)c1)c1ccccc1	none
O=C(NCCOc1ccccc1)C1Nc2ccc(C(F)(F)F)cc2C2c3ccccc3CC12 (stereo not given)	none
CCC(=O)NC(=S)Nc1ccccc1F	none
Cc1ccc(NC(=O)CSc2ccc(-c3ccccn3)nn2)c(C)c1	none (no result: CaV13 ICDI inh, SR-BI uptake up)
CCCCCc1cc(=O)oc2c(C(CCN3CCCC(C)C3)c3cc(OC)c(OC)c(OC)c3)c(OC)cc(OC)c12 (stereo not given)	none (no result: CaV13 ICDI inh)
Cc1cc(NC(=O)C(C)SCC(=O)Nc2ccccc2C(C)(C)C)no1 (stereo not given)	V-ATPase pHluor 9.9 | VATPase regulator inactive
CC1=C(C(=O)Nc2ccccn2)C(c2ccc(Cl)cc2)NC(=S)N1 (stereo not given)	none
O=C(O)c1cc([N+](=O)[O-])ccc1N1CCCCC1	none
O=C(COC(=O)c1cccc(Br)c1)NCC1CCCO1 (stereo not given)	none

Screens from PubChem.
